Source: PubChem BioAssay
Active and inactive are the calls of the source.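 The calls were made as follows, unless noted: active = viability at or below 30% in both replicate assays; inconclusive = viability at or below 30% in just one of the two assays; inactive = the rest.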

Columns and labels:
[1] = Her2 expression decrease, cell viability multiplex – SKBR3 breast tumor cells, AlphaScreen, ATP viability, primary screen (AID 461;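 active = Her2 level under about 52% in both replicate screens, with viability over 70% of control, limit read from the data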;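 as to Her2 level: lower value means less Her2 protein in the cells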;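 as to viability: percent of carrier control wells set as 100% viability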); settings: SKBR3 Her2 protein level, 18-24 h, measured here: SKBR3 viability, ATP luminescence, at 10 µM
[2] = target: Receptor tyrosine-protein kinase erbB-2 (Homo sapiens) (UniProt P04626); assay: as above; settings: 18-24 h, at 10 µM, stronger effect = lower value
Chain of Receptor tyrosine-protein kinase erbB-2 (Homo sapiens) (P04626 whole entry, looked up): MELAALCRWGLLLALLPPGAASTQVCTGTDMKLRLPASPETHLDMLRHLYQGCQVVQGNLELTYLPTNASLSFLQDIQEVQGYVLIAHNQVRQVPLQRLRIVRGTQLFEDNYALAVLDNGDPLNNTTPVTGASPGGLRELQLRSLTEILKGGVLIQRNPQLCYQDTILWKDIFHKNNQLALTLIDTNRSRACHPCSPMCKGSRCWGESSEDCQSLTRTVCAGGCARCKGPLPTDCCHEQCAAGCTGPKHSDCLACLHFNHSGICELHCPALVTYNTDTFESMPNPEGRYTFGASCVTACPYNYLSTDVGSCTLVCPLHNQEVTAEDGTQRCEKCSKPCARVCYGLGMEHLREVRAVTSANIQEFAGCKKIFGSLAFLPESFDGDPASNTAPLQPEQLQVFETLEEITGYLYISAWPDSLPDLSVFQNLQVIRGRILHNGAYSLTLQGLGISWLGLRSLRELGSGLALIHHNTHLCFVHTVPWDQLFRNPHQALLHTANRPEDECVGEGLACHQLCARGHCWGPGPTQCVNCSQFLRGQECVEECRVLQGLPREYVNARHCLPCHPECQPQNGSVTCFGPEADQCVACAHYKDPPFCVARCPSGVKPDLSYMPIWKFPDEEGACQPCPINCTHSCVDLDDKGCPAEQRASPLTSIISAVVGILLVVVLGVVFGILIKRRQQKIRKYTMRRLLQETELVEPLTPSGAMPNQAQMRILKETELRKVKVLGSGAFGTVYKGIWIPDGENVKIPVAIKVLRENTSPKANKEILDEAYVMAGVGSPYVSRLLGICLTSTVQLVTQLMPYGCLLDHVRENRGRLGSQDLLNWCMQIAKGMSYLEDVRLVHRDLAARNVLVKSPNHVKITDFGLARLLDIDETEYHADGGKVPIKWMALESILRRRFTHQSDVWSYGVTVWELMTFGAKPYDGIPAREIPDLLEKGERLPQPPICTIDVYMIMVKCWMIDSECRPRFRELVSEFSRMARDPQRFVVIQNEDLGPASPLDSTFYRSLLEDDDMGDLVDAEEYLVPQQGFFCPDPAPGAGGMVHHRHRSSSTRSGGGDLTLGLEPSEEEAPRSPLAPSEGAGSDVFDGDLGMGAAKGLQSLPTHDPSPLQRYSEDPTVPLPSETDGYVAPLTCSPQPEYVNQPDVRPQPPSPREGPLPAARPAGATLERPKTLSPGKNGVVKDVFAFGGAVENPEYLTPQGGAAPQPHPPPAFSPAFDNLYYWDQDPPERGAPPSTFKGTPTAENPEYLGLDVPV

[3] = reduced viability of SK-BR-3 breast cancer cells – cell-based, 24 h, human, pilot screen (AID 572;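 active = viability at or below 10% of carrier control in both of two separate runs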;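 also: compound exposure lasted between 18 and 24 h rather than exactly 24 h; 100% = carrier-treated control wells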); settings: SK-BR-3 viability, CellTiter-Glo luminescence, at 10 µM, stronger effect = lower value
[4] = HUVEC growth inhibition – cell-based, human, primary screen (AID 575); settings: HUVEC proliferation, CellTiter-Glo luminescence, 72 h; at 10 µM; stronger effect = lower value;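 also: 100% = median of untreated cell wells with 0.1% DMSO on each plate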
Procedure, shortened: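 Test system: primary human umbilical vein endothelial cells; medium: endothelial basal medium with 2% FBS plus growth supplements; dosing: 10 µM compound only; times: 72 h treatment at 37 °C; signal: CTG luminescence; read-out: % viability relative to median vehicle-well signal on each plate; control set: vehicle and MePR control wells; plate: 384-well, collagen-coated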

[5] = H69AR cell proliferation blockers – human, duplicate replicates, primary screen (AID 580;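 active = viability at or under a set limit in both replicates, limit being median viability minus 3 SD, cut at about 48% in these data, passing the limit was not always enough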;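 also: 100% = mean luminescence of untreated wells and 0% = no signal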); settings: H69AR lung tumor cells viability, ATP luminescence, 72 h; at 10 µM; stronger effect = lower value
[6] = MRP1 drug-resistance reversers in H69AR cells – cell-based, doxorubicin co-treatment, pilot screen (AID 601;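 active = viability loss from added drug above about 55%, and viability with drug at most 40%, in both replicates, limit read from the data, passing the limit was not always enough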); settings: CellTiter-Glo, 72 h, at 10 µM; for differential viability (reversal): stronger effect = higher value
[7] = yeast transport mutant growth inhibition pilot in 384-well plates, post-Golgi transport modulator project (AID 636; in the data active = inhibition above about 31%); settings: absorbance 615 nm, about 18 h, stronger effect = higher value
[8] = growth suppression of yeast trafficking mutant, preliminary HTS, modulators of trafficking downstream of Golgi apparatus project, 1536-format plate, OD 615 nm (AID 637; in the data active = inhibition above about 30%); settings: yeast transport mutant growth, absorbance 615 nm, 18 h; stronger effect = higher value
[9] = H69AR cells + 2 uM doxorubicin, measured here: viability with 2 uM doxorubicin, stronger effect = lower value
[10] = H69AR cells, compound alone cytotoxicity

Row | SMILES | viability [1] [%] | Her2 level [2] | viability [3] | viability [4] | viability [5] | differential viability (reversal) ([6]; H69AR cells + 2 uM doxorubicin) | viability [6, 9] [%] | viability [6, 10] [%] | inhibition [7] | inhibition [8]
1 | O=c1c2ccccc2cnn1-c1nc2ccccc2s1 | 91 | 73% (inactive) | 91% (inactive) | 63.6% (inactive) | 81.6% (inactive) | 0.15% (inactive) | 81.4 | 81.6 | -7.3% (inactive) | -3.33% (inactive)
2 | O=C(COC(=O)CCC(=O)c1cccs1)NCc1ccco1 | 98 | 109% (inactive) | 98% (inactive) | 89.3% (inactive) | 79.8% (inactive) | 2.55% (inactive) | 77.3 | 79.8 | -3.59% (inactive) | -1.5% (inactive)
3 | COc1ccc(N2CCN(C(=O)C(OC(C)=O)c3ccccc3)CC2)cc1 (stereo not given) | 96.5 | 99% (inactive) | 96.5% (inactive) | 89.4% (inactive) | 97% (inactive) | 2.1% (inactive) | 94.9 | 97 | -0.53% (inactive) | -2.38% (inactive)
4 | CCCOC(=O)C1[C@H]2C(=O)N(CCCOC)C[C@]23C=C[C@H]1O3 (stereo not given in full) | 92.5 | 85% (inactive) | 92.5% (inactive) | 98.5% (inactive) | 98.3% (inactive) | -1.98% (inactive) | 100 | 98.3 | -5.06% (inactive) | -3.17% (inactive)
5 | Cc1c(NC(=O)C(C)OC(=O)C(NC(=O)c2ccco2)C(C)C)c(=O)n(-c2ccccc2)n1C (stereo not given) | 91 | 91.5% (inactive) | 91% (inactive) | 90.9% (inactive) | 91.5% (inactive) | 5.67% (inactive) | 85.8 | 91.5 | -6.89% (inactive) | -5.5% (inactive)
6 | O=C(O)C1CCCN1S(=O)(=O)c1ccc2ccccc2c1 (stereo not given) | 106 | 110% (inactive) | 106% (inactive) | 101% (inactive) | 95.6% (inactive) | -12% (inactive) | 108 | 95.6 | 0.27% (inactive) | 9.51% (inactive)
7 | Cc1cc(NS(=O)(=O)c2ccc(Nc3nc(-c4sc(N)nc4C)cs3)cc2)no1 | 104 | 116% (inactive) | 104% (inactive) | 75.5% (inactive) | 98% (inactive) | 9.14% (inactive) | 88.8 | 98 | -4.08% (inactive) | -4% (inactive)
8 | COc1cc2c(cc1OC)C(C)N(C(=O)c1cc3n(n1)C(C(F)(F)F)CC(c1ccco1)N3)CC2 (stereo not given) | 108 | 68.5% (inactive) | 108% (inactive) | 62% (inactive) | 75% (inactive) | -14.3% (inactive) | 89.3 | 75 | -6% (inactive) | 4.26% (inactive)
9 | FC(F)(F)c1cc(-c2ccco2)nc(N2CCOCC2)n1 | 86 | 80.5% (inactive) | 86% (inactive) | 69.1% (inactive) | 92.4% (inactive) | 18.6% (inactive) | 73.8 | 92.4 | -6.93% (inactive) | 7.21% (inactive)
10 | Cc1ccc(C)c(S(=O)(=O)NCc2ccc(C(=O)N3CCN(C)CC3)cc2)c1 | 99.5 | 85.5% (inactive) | 99.5% (inactive) | 89.7% (inactive) | 91.7% (inactive) | 5.15% (inactive) | 86.5 | 91.7 | -5.68% (inactive) | -3% (inactive)
11 | COc1ccc(N2CCN(c3ccc(NC(=O)C4CCCCC4)cc3C#N)CC2)cc1 | 98 | 84% (inactive) | 98% (inactive) | 78.6% (inactive) | 93% (inactive) | 2.67% (inactive) | 90.4 | 93 | -1.76% (inactive) | -2.22% (inactive)
12 | COc1ccc(N(CC(=O)NCCSC(C)(C)C)S(C)(=O)=O)c(OC)c1 | 91 | 97.5% (inactive) | 91% (inactive) | 106% (inactive) | 92.8% (inactive) | -8.27% (inactive) | 101 | 92.8 | 1.04% (inactive) | 2.62% (inactive)
13 | COc1ccc(C(=O)N(Cc2ccco2)C(C(=O)NC2CCCC2)c2ccc(O)cc2)cc1OC (stereo not given) | 77.5 | 85% (inactive) | 77.5% (inactive) | 76.8% (inactive) | 78.8% (inactive) | -1.66% (inactive) | 80.4 | 78.8 | -1.32% (inactive) | -8% (inactive)
14 | CCn1c(SCC(=O)Nc2ccc(C(C)=O)cc2)nc2ccccc21 | 90 | 77% (inactive) | 90% (inactive) | 57% (inactive) | 83.1% (inactive) | -3.56% (inactive) | 86.7 | 83.1 | -1.45% (inactive) | -3.45% (inactive)
